Experimental data published in ChEMBL document CHEMBL2086277, “Pyridonepezils, new dual AChE inhibitors as potential drugs for the treatment of Alzheimer's disease: synthesis, biological assessment, and molecular modeling” (Eur J Med Chem, 2012).

Columns and labels:
Acetylcholinesterase [1] = molecular target: T1, Acetylcholinesterase (Homo sapiens, UniProt P22303); test: Inhibition of human erythrocyte AChE using acetylthiocholine as substrate by Ellman method
[2] = Permeability of the compound in PBS/ethanol at 1 mg/ml after 4 hrs by PAMPA; format: ADME; conditions: for Papp at 4 h, 1 mg/ml: PAMPA, read-out: permeability
Summary of the method: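 PAMPA-BBB: permeability (Pe) measured through a porcine brain lipid extract membrane, using PBS:EtOH (70:30) as the medium. The assay was validated against 15 commercial drugs by correlating measured with reported Pe values. Data are mean ± SD of three independent experiments.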

Cholinesterase [3] = molecular target: Cholinesterase (Homo sapiens, UniProt P06276); test: Inhibition of human serum BChE using butyrylthiocholine as substrate by Ellman method
Cholinesterase (Homo sapiens, UniProt P06276), sequence (P06276 whole entry): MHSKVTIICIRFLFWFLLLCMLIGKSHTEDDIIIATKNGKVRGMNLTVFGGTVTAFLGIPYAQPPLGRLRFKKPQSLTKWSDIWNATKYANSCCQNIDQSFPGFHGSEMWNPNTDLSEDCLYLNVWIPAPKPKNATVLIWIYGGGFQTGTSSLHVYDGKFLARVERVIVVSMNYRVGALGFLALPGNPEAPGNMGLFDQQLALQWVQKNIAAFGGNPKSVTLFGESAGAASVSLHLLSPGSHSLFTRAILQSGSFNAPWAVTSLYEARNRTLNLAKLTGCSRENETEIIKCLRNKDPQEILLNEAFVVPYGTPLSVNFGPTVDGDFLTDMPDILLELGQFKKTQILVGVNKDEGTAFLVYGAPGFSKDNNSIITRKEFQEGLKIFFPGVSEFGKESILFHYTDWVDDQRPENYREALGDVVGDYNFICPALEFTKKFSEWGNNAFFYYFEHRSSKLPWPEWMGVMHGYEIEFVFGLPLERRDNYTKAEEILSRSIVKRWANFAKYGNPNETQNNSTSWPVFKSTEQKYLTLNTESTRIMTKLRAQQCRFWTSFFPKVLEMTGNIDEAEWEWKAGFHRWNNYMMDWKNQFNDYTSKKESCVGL
Summary of the method: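 IC50 is the concentration giving 50% inhibition of human BuChE, reported as mean ± SEM of three independent experiments.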

Acetylcholinesterase [4] = molecular target: T1, Acetylcholinesterase; test: Ratio of donepezil IC50 to compound IC50 for human erythrocyte AChE using acetylthiocholine as substrate by Ellman method
Cholinesterase [5] = molecular target: Cholinesterase (Equus caballus, UniProt P81908); test: Inhibition of equine BChE
Cholinesterase (Equus caballus, UniProt P81908), sequence (P81908 whole entry): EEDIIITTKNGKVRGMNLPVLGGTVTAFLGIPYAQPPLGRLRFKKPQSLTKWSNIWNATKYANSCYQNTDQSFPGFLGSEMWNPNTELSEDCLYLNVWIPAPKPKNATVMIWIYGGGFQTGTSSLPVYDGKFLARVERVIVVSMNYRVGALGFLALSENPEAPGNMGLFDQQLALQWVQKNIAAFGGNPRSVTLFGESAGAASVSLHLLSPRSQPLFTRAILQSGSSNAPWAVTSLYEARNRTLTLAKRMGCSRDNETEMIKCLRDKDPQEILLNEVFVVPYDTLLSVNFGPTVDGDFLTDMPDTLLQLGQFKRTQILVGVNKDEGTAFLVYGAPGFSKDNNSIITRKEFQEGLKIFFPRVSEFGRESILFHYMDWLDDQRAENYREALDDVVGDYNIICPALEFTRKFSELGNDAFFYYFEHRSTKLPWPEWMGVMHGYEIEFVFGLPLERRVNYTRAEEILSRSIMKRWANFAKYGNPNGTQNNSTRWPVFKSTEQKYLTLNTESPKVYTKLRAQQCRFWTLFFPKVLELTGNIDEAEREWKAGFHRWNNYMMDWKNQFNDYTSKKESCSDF

T1 sequence (P22303 whole entry): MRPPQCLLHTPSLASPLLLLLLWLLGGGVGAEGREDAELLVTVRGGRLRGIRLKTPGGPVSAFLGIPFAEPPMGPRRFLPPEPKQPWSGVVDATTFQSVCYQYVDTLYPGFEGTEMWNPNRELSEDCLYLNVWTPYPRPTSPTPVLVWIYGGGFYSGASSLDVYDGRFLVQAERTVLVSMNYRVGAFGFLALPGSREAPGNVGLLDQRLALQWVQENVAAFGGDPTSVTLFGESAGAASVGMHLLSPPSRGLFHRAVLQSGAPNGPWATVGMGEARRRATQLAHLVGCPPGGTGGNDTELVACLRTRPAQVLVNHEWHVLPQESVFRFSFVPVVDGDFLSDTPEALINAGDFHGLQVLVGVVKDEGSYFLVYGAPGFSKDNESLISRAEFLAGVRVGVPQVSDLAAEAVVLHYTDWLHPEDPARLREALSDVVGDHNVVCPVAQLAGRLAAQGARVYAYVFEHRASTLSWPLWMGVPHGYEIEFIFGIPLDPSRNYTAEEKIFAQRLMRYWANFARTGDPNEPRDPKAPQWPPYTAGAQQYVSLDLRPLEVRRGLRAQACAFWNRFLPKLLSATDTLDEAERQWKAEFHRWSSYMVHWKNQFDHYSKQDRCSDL

Row | Structure (SMILES) | IC50 (Acetylcholinesterase [1]) | permeability ([2]; pampa, 4 h) | IC50 (Cholinesterase [3]) | Papp at 4 h, 1 mg/ml [2] | Ratio IC50 (Acetylcholinesterase [4]) | IC50 (Cholinesterase [5])
1 | N#Cc1c(N)nc(NC2CCN(Cc3ccccc3)CC2)c(C#N)c1-c1ccccc1 | 8800 nM | ND(Insoluble) | > 10000 nM | – | – | –
2 | N#Cc1c(N)nc(NCCCCC2CCN(Cc3ccccc3)CC2)c(C#N)c1-c1ccccc1 | 120 nM | – | 580 nM | 25.7 ×10⁻⁶ cm/s | – | –
3 | N#Cc1cc(C#N)c(NCCCC2CCN(Cc3ccccc3)CC2)nc1N | 9.4 nM | – | 6600 nM | 20.8 ×10⁻⁶ cm/s | 1.4 | –
4 | N#Cc1cc(C#N)c(NCCC2CCN(Cc3ccccc3)CC2)nc1N | 220 nM | – | 260 nM | 14.4 ×10⁻⁶ cm/s | – | –
5 | N#Cc1c(N)nc(NCCCC2CCN(Cc3ccccc3)CC2)c(C#N)c1-c1ccccc1 | 240 nM | – | 1500 nM | 31.6 ×10⁻⁶ cm/s | – | –
6 | N#Cc1cc(C#N)c(NC2CCN(Cc3ccccc3)CC2)nc1N | 3100 nM | – | > 10000 nM | 17 ×10⁻⁶ cm/s | – | –
7 | N#Cc1c(N)nc(NCCC2CCN(Cc3ccccc3)CC2)c(C#N)c1-c1ccccc1 | 390 nM | – | 670 nM | 34 ×10⁻⁶ cm/s | – | –
8 | N#Cc1cc(C#N)c(N2CCCC2)nc1N | – | – | – | – | – | > 10000 nM
9 | N#Cc1cc(C#N)c(NCCCCC2CCN(Cc3ccccc3)CC2)nc1N | 70 nM | – | 1700 nM | 21.2 ×10⁻⁶ cm/s | – | –
